High-throughput results (PubChem)
An excerpt weighted towards active compounds, which were near 2.1% of everything screened.
MEX-5 binding – C. elegans MEX-5 TCR-2 RNA binding activity; AID 1832; actives 0.38% (n = 300,000); activity score (negative = inhibition of binding), % at 10 µM; MEX-5/FITC-TCR2 RNA binding, fluorescence polarization; hits give low values;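 active = inhibition past about -25% in most replicates, and total fluorescence under double the plate's negative control median, limit read from the data; inconclusive = replicates evenly split on the limit, or fluorescence at least double controls; inactive = too little inhibition in most replicates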
KLK7 zymogen act – activators of human kallikrein-7 zymogen; purified proKLK7, EDANS-DABCYL substrate fluorescence; 100% is mature enzyme control, 0% vehicle; activation, % at 7 µM; P49862; actives 0.9% (n = 370,000); AID 652039;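 active = activation above the mean of all tested compounds plus 3 SD, computed per campaign excluding outliers beyond control limits, cut at about 13% in these data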
Target sequence (P49862 whole entry, looked up): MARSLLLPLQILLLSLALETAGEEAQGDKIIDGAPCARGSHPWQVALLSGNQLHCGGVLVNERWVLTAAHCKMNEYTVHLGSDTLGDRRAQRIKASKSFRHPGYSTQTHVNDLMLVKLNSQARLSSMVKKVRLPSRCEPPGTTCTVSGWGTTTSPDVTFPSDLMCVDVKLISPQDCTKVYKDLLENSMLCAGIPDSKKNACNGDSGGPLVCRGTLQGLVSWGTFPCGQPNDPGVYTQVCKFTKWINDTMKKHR
Runt-CBFb FRET – blocks binding of human RUNX1 Runt domain to CBFb; inhibition, % at 20 µM; Q01196+Q13951; Cerulean-Runt/Venus-CBFb FRET ratio 530/480, 1 h; actives 0.46% (n = 220,000); AID 1496;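 active = inhibition over about 50% at 20 µM in the single-dose screen, limit read from the data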
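Measured by: fluorescence energy transfer, 422 nm excitation, 530/480 nm emission; test system: Cerulean-tagged RUNX1 Runt domain (FRET donor) fusion protein; buffer or medium: Tris pH 7.5 buffer with BSA; compound: one dose, 20 µM compound, 1% DMSO; times: two 1 h room-temperature incubations shielded from light; benchmarks: unlabeled CBFb 5 µM, positive control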
Runt-SMMHC FRET – Runt domain-CBFb-SMMHC interaction inhibition | inhibition, % at 20 µM | Q01196+Q13951 | Cerulean-Runt/Venus-CBFb-SMMHC FRET ratio 530/480, 1 h | actives 0.74% (n = 220,000);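 active = mean inhibition across duplicate retests at 20 µM reaching about 50%, limit read from the data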;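 note: inhibitors lower the FRET ratio by blocking Runt binding to CBFb-SMMHC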
RanGTP-Impb inh – disruptors of Ran-importin-beta complex formation – biochemical, FRET, CFP-Ran, YFP-importin-beta, homogeneous, primary screen | cell-free CFP-Ran/YFP-importin-beta FRET ratio | actives 1.1% (n = 300,000) | inhibition, % (no concentration beside the values) | AID 2216;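 active = more than half of the replicate wells show a fall in the fluorescence ratio signal beyond about 16%, limit read from the data, passing the limit was not always enough; inconclusive = exactly half of the replicate wells pass the set limit; inactive = fewer than half of replicates pass the limit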
Each line names hits and unclear results; the compound was inactive in the other large screens.

O=c1c2ccccc2[nH]c2ccc(F)cc12	Runt-SMMHC FRET 87, RanGTP-Impb inh 116
CCSc1nc2c(c(=O)[nH]1)C(c1ccccn1)C1=C(CC(C)(C)CC1=O)N2 (configuration not stated)	KLK7 zymogen act 32.1
CN(C)C(=O)c1ccc(NC(=O)COC(=O)CCN=C2NS(=O)(=O)c3ccccc32)cc1	none (no result: MEX-5 binding, Runt-CBFb FRET, Runt-SMMHC FRET, RanGTP-Impb inh)
COC(=O)C[C@H]1CC[C@@H]2[C@@H](COc3ccc(NC(=O)c4ccccc4)cc3C(=O)N2C)O1	none (no result: MEX-5 binding, Runt-CBFb FRET, Runt-SMMHC FRET, RanGTP-Impb inh)
S=C(SCc1c(Cl)cccc1Cl)N1CCSCC1	none (no result: MEX-5 binding, Runt-CBFb FRET, Runt-SMMHC FRET, RanGTP-Impb inh)
Cc1cc([N+](=O)[O-])ccc1-c1ccc(/C=N/NC(=O)c2ccc(Br)o2)o1	MEX-5 binding -58 (no result: Runt-CBFb FRET, Runt-SMMHC FRET)
CCOc1ccc2nc(NCCCNS(=O)(=O)c3ccc(C)cc3)c(C#N)cc2c1	Runt-SMMHC FRET 101.6, RanGTP-Impb inh 129.4 (no result: KLK7 zymogen act)
O=C(O)C1CCCCC1C(=O)Nc1cc(Cl)ccc1Cl (configuration not stated)	none
CCn1c2ccccc2c2cc(/C=C(/C#N)C(N)=S)ccc21	none (no result: MEX-5 binding, Runt-CBFb FRET, Runt-SMMHC FRET, RanGTP-Impb inh)
Cn1nc([N+](=O)[O-])c(C(C#N)c2nc3ccccc3n2C)c(Cl)c1=O (configuration not stated)	MEX-5 binding -28
CC(C)C(=O)NCc1cc(-c2ccccc2)no1	none
Cc1ccc(N(C)c2nc(N)nc(N)c2N=O)cc1	KLK7 zymogen act 44 (no result: MEX-5 binding, Runt-CBFb FRET, Runt-SMMHC FRET, RanGTP-Impb inh)
CC(=O)N1CCc2[nH]c3ccccc3c2C1	RanGTP-Impb inh 38
Cc1snc2sc(C(=O)c3ccc(Br)cc3)c(N)c12	none
O=C(c1ccco1)N1CCN(c2ncnc3c(-c4ccc(Cl)cc4)nsc23)CC1	MEX-5 binding -29 (no result: KLK7 zymogen act, Runt-CBFb FRET, Runt-SMMHC FRET)
CCOC(=S)SCc1cn2ccc(C)cc2n1	RanGTP-Impb inh 21
Clc1ccc(/C=N/Nc2ncnc3nc[nH]c23)cc1	none
COc1ccc(-c2nnc(-c3cc4ccccc4oc3=O)o2)cc1	none
Cc1csc(NC(=O)c2cc(=O)[nH]c3ccc(S(=O)(=O)N4CCOCC4)cc23)n1	Runt-CBFb FRET 80, Runt-SMMHC FRET 118
O=c1cc(N2CCc3ccccc32)[nH]c(=O)n1-c1ccccc1	none
COc1ccc(-c2nc3cnccn3c2Nc2ccc(C)cc2)cc1	none
O=C(C[N+]12CC[N+](CC(=O)c3ccc(F)cc3)(CC1)CC2)c1ccc(F)cc1	none (no result: Runt-CBFb FRET, Runt-SMMHC FRET)
Fc1ccc(-c2cc3nc(-c4ccccc4)cc(N4CCN(CCN5CCOCC5)CC4)n3n2)cc1	RanGTP-Impb inh 21.8
CN(C)CCn1nnc2c(=O)oc3ccccc3c21	none (no result: RanGTP-Impb inh)
CC(C)CC[n+]1ccn(-c2nc3ccccc3nc2[N-]S(=O)(=O)c2ccc(Cl)cc2)c1	RanGTP-Impb inh 30
O=c1cc(N2CCc3ccccc3C2)[nH]c(=O)n1-c1ccccc1Cl	RanGTP-Impb inh 80
CCn1c(C)cc(=S)c2ccccc21	MEX-5 binding -52
Cc1cccnc1NC(=O)Nc1cccc(F)c1	none (no result: MEX-5 binding, Runt-CBFb FRET, Runt-SMMHC FRET, RanGTP-Impb inh)
Cc1ccc(F)cc1NC(=O)COC(=O)COc1ccc(C#N)cc1	none (no result: Runt-CBFb FRET, Runt-SMMHC FRET)
COc1ccc(NC(=O)Nc2ccc(OCc3ccccc3)cc2)cn1	MEX-5 binding -37.2 (no result: Runt-CBFb FRET, Runt-SMMHC FRET)
Cc1ccccc1OCC(O)CN1CCN(CCN2C(=O)c3cccc4cccc(c34)C2=O)CC1 (configuration not stated)	none
COc1ccc(NS(=O)(=O)c2ccc3c(c2)[C@H]2C=CC[C@H]2[C@@H](c2ccc(C(=O)O)cc2)N3)cc1	MEX-5 binding -61.2 (no result: Runt-CBFb FRET, Runt-SMMHC FRET)
CCN1CCN(c2cc(=O)n(-c3cc(Cl)ccc3C)c(=O)[nH]2)CC1	RanGTP-Impb inh 72
Cc1ccc(S(=O)(=O)N2CCN(C(=O)CSC(=S)N3CCCC3)CC2)c(C)c1	none (no result: MEX-5 binding, Runt-CBFb FRET, Runt-SMMHC FRET, RanGTP-Impb inh)
O=c1[nH]c(N/N=C\c2ccc3c(c2)OCO3)nc2ccccc12	RanGTP-Impb inh 16
COc1ccc2nc3cc(Cl)ccc3c(C#N)c2c1	RanGTP-Impb inh 51
